Measurements published in ChEMBL document CHEMBL4257520, “Design, synthesis and bioactivity investigation of tetrandrine derivatives as potential anti-cancer agents” (Medchemcomm, 2018).
The source made the active and inactive calls. The calls are words filed in the database; no cut-off is given here.

Key:
MDA-MB-231 [1] = assay: Induction of apoptosis in human MDA-MB-231 cells assessed as late apoptotic cells at 1.25 uM after 24 hrs by Annexin V-FITC/propidium iodide staining based flow cytometry (reference value: 1.9%); format: functional
MDA-MB-231 [2] = assay: Antiproliferative activity against human MDA-MB-231 cells after 48 hrs by MTT assay; format: functional, cell-based; conditions: MDA-MB-231, 48 h
Method in brief: (§1)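 MTT assay on human cancer lines held at 37 °C, 95% humidity, 5% CO2. Cells were exposed to compounds at 20.0–0.5 μM for 48 h, then washed twice with PBS. MTT (5 mg mL–1 in PBS) was added for 4 h at 37 °C, the formazan was dissolved in DMSO, and A490 was read. IC50 comes from replicate wells over three independent experiments.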

MDA-MB-231 [3] = assay: Induction of apoptosis in human MDA-MB-231 cells assessed as live cells at 1.25 uM after 24 hrs by Annexin V-FITC/propidium iodide staining based flow cytometry (reference value: 95.7%); format: functional
PC-3 = assay: Antiproliferative activity against human PC3 cells after 48 hrs by MTT assay; format: functional, cell-based; conditions: PC-3, 48 h; method in brief: as §1
MDA-MB-231 [4] = assay: Induction of apoptosis in human MDA-MB-231 cells assessed as decrease in Bcl-xl expression at 2.5 uM after 24 hrs by Western blot analysis; format: functional, cell-based
Method in brief: (§2)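 MDA-MB-231 cells were treated at 2.5 μM for 24 h and lysed in RIPA buffer. Protein was resolved on 10% SDS-PAGE, transferred to PVDF, and blocked in 5% BSA for 2 h at RT. Primary antibodies were applied overnight at 4 °C and HRP-conjugated secondary antibodies for 2 h at RT. Bands were detected by ECL, with β-actin as the loading reference.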

MDA-MB-231 [5] = assay: Induction of apoptosis in human MDA-MB-231 cells assessed as decrease in Bcl2 expression at 2.5 uM after 24 hrs by Western blot analysis; format: functional, cell-based; method in brief: as §2
MDA-MB-231 [6] = assay: Induction of apoptosis in human MDA-MB-231 cells assessed as necrotic cells at 1.25 uM after 24 hrs by Annexin V-FITC/propidium iodide staining based flow cytometry (reference value: 0.3%); format: functional
MDA-MB-231 [7] = assay: Induction of apoptosis in human MDA-MB-231 cells assessed as early apoptotic cells at 2.5 uM after 24 hrs by Annexin V-FITC/propidium iodide staining based flow cytometry (reference value: 2.1%); format: functional
[8] = Antiproliferative activity against human WM9 cells after 48 hrs by MTT assay; format: functional, cell-based; conditions: WM9, 48 h; method in brief: as §1
MDA-MB-231 [9] = assay: Induction of apoptosis in human MDA-MB-231 cells after 24 hrs by Annexin V-FITC/propidium iodide staining based flow cytometry; format: functional, cell-based
HEL = assay: Antiproliferative activity against HEL cells after 48 hrs by MTT assay; format: functional, cell-based; conditions: Homo sapiens; method in brief: as §1
K562 = assay: Antiproliferative activity against human K562 cells after 48 hrs by MTT assay; format: functional, cell-based; conditions: K562, 48 h; method in brief: as §1
MDA-MB-231 [10] = assay: Induction of apoptosis in human MDA-MB-231 cells assessed as live cells at 2.5 uM after 24 hrs by Annexin V-FITC/propidium iodide staining based flow cytometry (reference value: 95.7%); format: functional
MDA-MB-231 [11] = assay: Induction of apoptosis in human MDA-MB-231 cells assessed as late apoptotic cells at 2.5 uM after 24 hrs by Annexin V-FITC/propidium iodide staining based flow cytometry (reference value: 1.9%); format: functional
MDA-MB-231 [12] = assay: Induction of apoptosis in human MDA-MB-231 cells assessed as increase in Bax expression at 2.5 uM after 24 hrs by Western blot analysis; format: functional, cell-based; method in brief: as §2
MDA-MB-231 [13] = assay: Induction of apoptosis in human MDA-MB-231 cells assessed as increase in cleaved PARP expression at 2.5 uM after 24 hrs by Western blot analysis; format: functional, cell-based; method in brief: as §2
MDA-MB-231 [14] = assay: Induction of apoptosis in human MDA-MB-231 cells assessed as necrotic cells at 2.5 uM after 24 hrs by Annexin V-FITC/propidium iodide staining based flow cytometry (reference value: 0.3%); format: functional
L02 = assay: Cytotoxicity against human HL7702 cells after 48 hrs by MTT assay; format: cell-based; conditions: L02, 48 h
Method in brief: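 Normal human liver HL7702 cells were assessed by MTT assay, with formazan absorbance as the read-out, to give an IC50 for cytotoxicity.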

MDA-MB-231 [15] = assay: Induction of apoptosis in human MDA-MB-231 cells assessed as early apoptotic cells at 1.25 uM after 24 hrs by Annexin V-FITC/propidium iodide staining based flow cytometry (reference value: 2.1%); format: functional

In the case of `COc1cc(NS(=O)(=O)c2ccc3ccccc3c2)c2cc1Oc1ccc(cc1)C[C@H]1c3cc(c(OC)cc3CCN1C)Oc1c(OC)c(OC)cc3c1[C@H](C2)N(C)CC3`, the Activity (MDA-MB-231 [1]) is reported as 9.6%, the IC50 (MDA-MB-231 [2]) is reported as 1180 nM and the Activity (MDA-MB-231 [3]) is reported as 85.9%. For the same molecule, the IC50 (PC-3) was 3.96 µM, the Activity (MDA-MB-231 [4]) was “Active” and the Activity (MDA-MB-231 [5]) was “Active”. It also gave an Activity (MDA-MB-231 [6]) of 0.7%, an Activity (MDA-MB-231 [7]) of 28.6% and an IC50 [8] of 4.74 µM. For the same molecule, the Activity (MDA-MB-231 [9]) was “Dose-dependent effect”, the IC50 (HEL) was 2330 nM and the IC50 (K562) was 1680 nM. The Activity (MDA-MB-231 [10]) was 42.6%, the Activity (MDA-MB-231 [11]) was 27.2% and the Activity (MDA-MB-231 [12]) was “Active”. For the same molecule, the Activity (MDA-MB-231 [13]) was “Active”, the Activity (MDA-MB-231 [14]) was 1.5% and the IC50 (L02) was 14.4 µM. The Activity (MDA-MB-231 [15]) was 3.8%.
